Measurements from ChEMBL document CHEMBL1795253, “Synthesis and biological evaluation in U87MG glioma cells of (ethynylthiophene)sulfonamido-based hydroxamates as matrix metalloproteinase inhibitors” (Eur J Med Chem, 2011).

Key:
Neutrophil collagenase = Neutrophil collagenase (Homo sapiens, UniProt P22894); test: Inhibition of human MMP8 by fluorometric assay
[1] = molecular target: T1, Matrix metalloproteinase-25 (Homo sapiens, UniProt Q9NPA2); test: Inhibition of human MMP25 by fluorometric assay
T1 sequence (Q9NPA2 whole entry): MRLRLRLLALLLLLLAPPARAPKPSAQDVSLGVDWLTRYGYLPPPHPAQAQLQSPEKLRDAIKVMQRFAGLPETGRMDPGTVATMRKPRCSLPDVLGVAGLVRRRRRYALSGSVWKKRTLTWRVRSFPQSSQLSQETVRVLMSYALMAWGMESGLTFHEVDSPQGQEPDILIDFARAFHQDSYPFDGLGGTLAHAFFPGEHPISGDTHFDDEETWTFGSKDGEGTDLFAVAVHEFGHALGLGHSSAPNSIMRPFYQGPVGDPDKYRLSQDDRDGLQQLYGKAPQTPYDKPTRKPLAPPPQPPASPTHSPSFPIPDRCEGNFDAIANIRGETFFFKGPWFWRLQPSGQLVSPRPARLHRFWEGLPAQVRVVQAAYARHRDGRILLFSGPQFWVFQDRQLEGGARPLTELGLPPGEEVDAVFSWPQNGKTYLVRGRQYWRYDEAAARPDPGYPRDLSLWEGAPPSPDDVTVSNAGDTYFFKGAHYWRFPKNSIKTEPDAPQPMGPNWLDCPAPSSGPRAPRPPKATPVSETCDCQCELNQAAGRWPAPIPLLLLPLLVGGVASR
How it was run: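 E. coli-expressed, refolded MMP-25 catalytic domain added to MOCAcPLGLA2pr(Dnp)AR-NH2 plus varying inhibitor in HEPES pH 7.5 with 5 mM CaCl2, 0.01% Brij-35, 5% DMSO, 25 °C. Initial rates from fluorescence (ex 328/em 393 nm), read every 4 s over 10 min.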

Stromelysin-1 = Stromelysin-1 (Homo sapiens, UniProt P08254); test: Inhibition of human MMP3 by fluorometric assay
Stromelysin-1, sequence (P08254 whole entry): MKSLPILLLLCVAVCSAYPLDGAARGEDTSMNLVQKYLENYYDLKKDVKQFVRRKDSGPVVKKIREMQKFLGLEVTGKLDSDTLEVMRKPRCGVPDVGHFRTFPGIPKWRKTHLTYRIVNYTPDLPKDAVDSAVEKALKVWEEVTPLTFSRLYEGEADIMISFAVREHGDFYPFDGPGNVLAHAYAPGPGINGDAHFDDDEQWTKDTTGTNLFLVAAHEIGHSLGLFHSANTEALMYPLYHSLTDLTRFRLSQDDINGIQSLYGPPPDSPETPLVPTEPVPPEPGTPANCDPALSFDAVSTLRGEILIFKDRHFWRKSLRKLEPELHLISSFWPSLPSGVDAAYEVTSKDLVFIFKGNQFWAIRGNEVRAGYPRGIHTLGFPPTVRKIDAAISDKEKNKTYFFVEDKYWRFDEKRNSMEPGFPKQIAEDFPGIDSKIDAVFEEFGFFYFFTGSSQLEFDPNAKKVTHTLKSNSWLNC

[2] = Antiinvasive activity against human U87MG cells at 5 nM after 24 hrs by Matrigel basement membrane transwell assay; assay type: functional, U-87MG ATCC
How it was run: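 U87MG cells (maintained in RPMI, 10% FBS, 37 °C, 5% CO2) suspended serum-free, 60,000 per upper transwell (8.0 μm filters coated with Matrigel 0.32 mg/mL), with inhibitor 5 nM, DMSO vehicle ≤1%. Lower chamber RPMI with 10% FBS. Invasion 24 h at 37 °C. Lower-surface cells fixed with p-formaldehyde, crystal violet-stained, counted in 5 fields. Inhibition versus untreated control. Duplicate, ≥3 experiments, mean ± S.E.M.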

[3] = molecular target: Matrix metalloproteinase-9 (Homo sapiens, UniProt P14780); test: Inhibition of human MMP9 by fluorometric assay
Matrix metalloproteinase-9, sequence (P14780 whole entry): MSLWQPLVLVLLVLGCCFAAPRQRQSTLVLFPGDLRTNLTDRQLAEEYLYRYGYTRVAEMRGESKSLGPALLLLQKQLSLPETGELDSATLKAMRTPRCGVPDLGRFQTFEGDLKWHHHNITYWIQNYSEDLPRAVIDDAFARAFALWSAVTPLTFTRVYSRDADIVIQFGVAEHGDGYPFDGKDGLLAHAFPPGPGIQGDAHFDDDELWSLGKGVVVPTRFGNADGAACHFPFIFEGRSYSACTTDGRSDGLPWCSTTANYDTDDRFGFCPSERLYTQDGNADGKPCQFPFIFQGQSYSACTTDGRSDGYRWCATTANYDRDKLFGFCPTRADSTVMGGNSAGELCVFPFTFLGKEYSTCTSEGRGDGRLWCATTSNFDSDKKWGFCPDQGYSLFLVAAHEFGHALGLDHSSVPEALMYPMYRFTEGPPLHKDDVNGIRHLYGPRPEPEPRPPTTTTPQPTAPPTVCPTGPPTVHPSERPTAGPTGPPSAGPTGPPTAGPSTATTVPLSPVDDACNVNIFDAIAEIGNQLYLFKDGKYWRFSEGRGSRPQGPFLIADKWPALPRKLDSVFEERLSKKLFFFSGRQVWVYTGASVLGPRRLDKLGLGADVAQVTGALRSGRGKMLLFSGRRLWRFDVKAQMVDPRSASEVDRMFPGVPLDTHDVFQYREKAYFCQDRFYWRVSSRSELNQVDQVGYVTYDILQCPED

[4] = molecular target: Matrix metalloproteinase-14 (Homo sapiens, UniProt P50281); test: Inhibition of human MMP14 by fluorometric assay
How it was run: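 Pro-enzymes activated with APMA (2 mM 2 h, MMP-1; 2 mM 1 h, MMP-2/-8; 1 mM 1 h, MMP-9; all 37 °C) or trypsin then soybean trypsin inhibitor (MMP-3). MMP-14 was catalytic domain. Enzyme (MMP-1 2.0, MMP-2 0.5, MMP-3 5.0, MMP-8 1.5, MMP-9 1.3, MMP-14 1.0 nM) with inhibitor at 7 concentrations, 2 h, 25 °C, in Tris pH 7.5, 1% DMSO.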

Interstitial collagenase = molecular target: T2, Interstitial collagenase (Homo sapiens, UniProt P03956); test: Inhibition of human MMP1 by fluorometric assay
T2 sequence (P03956 whole entry): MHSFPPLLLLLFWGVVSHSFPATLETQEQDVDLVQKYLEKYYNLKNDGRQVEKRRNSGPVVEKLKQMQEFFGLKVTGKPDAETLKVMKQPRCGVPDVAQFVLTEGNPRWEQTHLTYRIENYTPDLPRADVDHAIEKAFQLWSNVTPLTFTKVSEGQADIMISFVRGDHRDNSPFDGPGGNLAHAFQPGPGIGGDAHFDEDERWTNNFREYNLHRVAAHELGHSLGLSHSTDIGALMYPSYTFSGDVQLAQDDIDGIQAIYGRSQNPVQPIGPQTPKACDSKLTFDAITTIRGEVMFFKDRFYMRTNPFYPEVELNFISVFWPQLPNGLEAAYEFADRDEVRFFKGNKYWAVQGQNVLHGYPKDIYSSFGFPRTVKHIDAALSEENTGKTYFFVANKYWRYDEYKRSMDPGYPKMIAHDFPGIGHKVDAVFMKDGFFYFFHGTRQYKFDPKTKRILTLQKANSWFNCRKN

[5] = Cytotoxicity against human U87MG cells assessed as dead cells at 5 nM after 24 hrs by trypan blue exclusion assay; assay type: functional, U-87MG ATCC
How it was run: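 U87MG human glioblastoma cells (RPMI, 10% FBS, 2 mM L-glutamine, penicillin/streptomycin, 1% non-essential amino acids, 37 °C, 5% CO2) seeded at 30,000 cells/cm2 in serum-free medium with 5 nM compound, DMSO vehicle ≤1% final, for 24 h. Cells lightly trypsinized, pelleted 800 x g 5 min, stained with 0.4% Trypan Blue in 0.9% NaCl, counted by haemocytometer; mean ± S.E.M., ≥3 experiments in duplicate.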

[6] = molecular target: 72 kDa type IV collagenase (Homo sapiens, UniProt P08253); test: Inhibition of human MMP2 by fluorometric assay
72 kDa type IV collagenase, sequence (P08253 whole entry): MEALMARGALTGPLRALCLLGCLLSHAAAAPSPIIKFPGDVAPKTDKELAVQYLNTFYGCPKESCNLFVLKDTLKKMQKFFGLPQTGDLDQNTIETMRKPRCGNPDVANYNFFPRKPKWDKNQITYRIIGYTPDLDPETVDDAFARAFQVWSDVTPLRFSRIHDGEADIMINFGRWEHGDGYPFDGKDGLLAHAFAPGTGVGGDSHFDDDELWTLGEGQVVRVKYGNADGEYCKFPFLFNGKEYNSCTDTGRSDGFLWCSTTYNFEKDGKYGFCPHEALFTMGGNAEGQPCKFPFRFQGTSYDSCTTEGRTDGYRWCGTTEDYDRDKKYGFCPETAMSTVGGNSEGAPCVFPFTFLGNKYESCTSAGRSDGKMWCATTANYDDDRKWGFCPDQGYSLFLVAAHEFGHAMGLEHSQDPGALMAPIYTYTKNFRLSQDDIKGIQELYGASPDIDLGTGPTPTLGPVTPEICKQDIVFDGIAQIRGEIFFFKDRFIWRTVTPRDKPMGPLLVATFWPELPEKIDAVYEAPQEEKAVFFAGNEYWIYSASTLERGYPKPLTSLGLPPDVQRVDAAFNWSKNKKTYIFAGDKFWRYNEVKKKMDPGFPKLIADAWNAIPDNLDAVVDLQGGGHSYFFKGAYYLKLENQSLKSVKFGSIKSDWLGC

[7] = (§1) Antiinvasive activity against human U87MG cells after 24 hrs by Matrigel basement membrane transwell assay; assay type: functional, cell-based; details: u-87mg atcc
How it was run: (§2)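 Transwell filters (8.0 μm pores) coated with Matrigel (0.32 mg/mL) overnight at room temperature. U87MG cells in serum-free medium (60,000/400 μL) with inhibitor (1, 5, 25, 125 nM; DMSO ≤1%) in upper chamber; RPMI + 10% FBS below. 37 °C, 24 h.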

U-87MG ATCC = test: as §1; assay type: functional, cell-based; how it was run: as §2

Neutrophil collagenase, sequence (P22894 whole entry): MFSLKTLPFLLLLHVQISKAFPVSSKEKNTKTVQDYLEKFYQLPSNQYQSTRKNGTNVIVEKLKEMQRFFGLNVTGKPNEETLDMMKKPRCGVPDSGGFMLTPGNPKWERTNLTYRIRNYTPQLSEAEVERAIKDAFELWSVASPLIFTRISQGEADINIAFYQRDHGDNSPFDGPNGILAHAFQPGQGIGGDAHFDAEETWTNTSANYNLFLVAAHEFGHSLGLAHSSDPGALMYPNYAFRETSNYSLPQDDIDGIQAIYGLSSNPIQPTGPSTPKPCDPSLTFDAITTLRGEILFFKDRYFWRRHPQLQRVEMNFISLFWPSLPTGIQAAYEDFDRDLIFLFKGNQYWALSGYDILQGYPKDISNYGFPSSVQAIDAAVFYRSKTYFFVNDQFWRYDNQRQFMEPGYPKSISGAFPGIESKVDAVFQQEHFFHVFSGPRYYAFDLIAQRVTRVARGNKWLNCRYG

Compound	IC50 (Neutrophil collagenase)	IC50 [1]	IC50 (Stromelysin-1)	Activity [2]	IC50 [3]	IC50 [4]	IC50 (Interstitial collagenase)	Activity [5]	IC50 [6]	IC50 [7]	Activity (U-87MG ATCC)
CCCCc1ccc(C#Cc2ccc(S(=O)(=O)N3CSC[C@H]3C(=O)NO)s2)cc1	500 nM	170 nM	38 nM	16%	21 nM	1600 nM	21000 nM	17.8%	2.5 nM	–	–
CCCCc1ccc(C#Cc2ccc(S(=O)(=O)NCC(=O)NO)s2)cc1	200 nM	34 nM	46 nM	39.5%	79 nM	700 nM	13000 nM	11.5%	1.5 nM	–	–
CCCCc1ccc(C#Cc2ccc(S(=O)(=O)N3Cc4ccccc4C[C@@H]3C(=O)NO)s2)cc1	30 nM	3.4 nM	11 nM	35.9%	4.3 nM	112 nM	6700 nM	13.6%	1.3 nM	–	–
COc1ccc(S(=O)(=O)N(Cc2cccnc2)[C@@H](C(=O)NO)C(C)C)cc1.Cl [CGS-27023A]	–	1.5 nM	–	28.3%	–	–	–	10.8%	–	–	–
CCCCc1ccc(C#Cc2ccc(S(=O)(=O)N[C@H](Cc3csc4ccccc34)C(=O)NO)s2)cc1	1700 nM	220 nM	320 nM	34%	650 nM	23000 nM	56000 nM	14.4%	17 nM	–	–
CCCCc1ccc(C#Cc2ccc(S(=O)(=O)N[C@H](Cc3ccc(OCc4ccccc4)cc3)C(=O)NO)s2)cc1	490 nM	38 nM	180 nM	42.6%	63 nM	2100 nM	4800 nM	12.3%	2.3 nM	12 nM	Dose-dependent effect
CCCCc1ccc(C#Cc2ccc(S(=O)(=O)N[C@H](Cc3c[nH]c4ccccc34)C(=O)NO)s2)cc1	280 nM	76 nM	93 nM	48.4%	77 nM	1700 nM	2300 nM	6.8%	–	–	–
CCCCc1ccc(C#Cc2ccc(S(=O)(=O)N[C@H](Cc3ccc(C(=O)c4ccccc4)cc3)C(=O)NO)s2)cc1	440 nM	340 nM	84 nM	27.5%	50 nM	6600 nM	37000 nM	9.38%	4 nM	–	–
